Laboratory results taken from ChEMBL document CHEMBL4513216, “Probing the Open Global Health Chemical Diversity Library for Multistage-Active Starting Points for Next-Generation Antimalarials” (ACS Infect Dis, 2020).

Assay: Toxicity liver stage against HepG2, at 10uM
Format: cell-based
Design: test concentration 10 uM, cell line HepG2-A16-CD81EGFP
Settings: human, HepG2-A16-CD81EGFP cells; read-out: INHIBITION
Outline: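 Uninfected HepG2-A16-CD81EGFP cells, 3 × 10^3 per well, 1536-well, plated on prespotted compound at 10 μM final, parasite-free screening media added to match infected plates; puromycin 10 μM positive, DMSO 0.5% negative; run in parallel with 48 h PbLuc assay at 37 °C, 5% CO2; viability by CellTiter-Glo luminescence, normalized to controls.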

| Structure (SMILES) | cytotoxicity at 10 µM [%] |
| --- | --- |
| O=S(=O)(NCC1CCN(c2ccccn2)CC1)c1ccccc1F | -0.549 |
| CCn1c(NCc2ccc(OC)cc2)nc2c(C)nn(C)c2c1=O | 4.23 |
| Cc1ccnc(C2CCN(CCCOc3ccccc3F)C2)n1 (stereo unspecified) | 6.04 |
| CCOC(=O)c1n[nH]cc1-c1cncn1CC(C)n1nc(C)cc1C (stereo unspecified) | 2.25 |
| NC(=O)CN1CCCC1c1cncc(Oc2ccc(Cl)cc2)n1 (stereo unspecified) | -10.4 |
| Cc1nc(C)c(C(=O)N2CCCC2c2nc(O)cc(C(C)C)n2)s1 (stereo unspecified) | -29.4 |
| O=C(C1CC1)N1CCc2nc(C3CCN(C(=O)C4CC4)C3)nc(O)c2C1 (stereo unspecified) | -20.9 |
| Cc1nc(O)cc(C2CCCN2CCO)n1 (stereo unspecified) | -14.5 |
| CCc1nc2ccccc2c(=O)n1CC1(O)CCN(CC(=O)OC)CC1 | -4.99 |
| CC(C)CNC(=O)c1cc(C2CC2)nc2onc(C3CCNCC3)c12 | 10.8 |
| O=C1NCCCCC1NC(=O)C1(c2cccc(C(F)(F)F)c2)CC1 (stereo unspecified) | -5.67 |
| CSc1ccc(CNC2(c3ccc(F)cc3)CCOCC2)cc1 | -4.51 |
| CC(CNC(=O)N1CCC(CO)CC1)Cc1cccs1 (stereo unspecified) | -8.52 |
| Cn1nc2c(cc1=O)CN(CC(=O)Nc1nccs1)CC2 | 7.07 |
| O=C(c1ccoc1)N1CCCCC1c1nc[nH]n1 (stereo unspecified) | -7.03 |
| CC(SCCS(C)(=O)=O)c1nc(Cc2ccccc2)no1 (stereo unspecified) | 2.25 |
| O=C(O)c1ccnc(SCc2ccccc2)c1 | -9.98 |
| O=S(=O)(NC1CCCCC12OCCO2)c1cc(Cl)cc(Cl)c1 (stereo unspecified) | 11.5 |
| CCn1nc(C)cc1C(=O)N1CCOc2ccc(OC)cc21 | 14.3 |
| CCS(=O)(=O)N1CCN(C(C)c2ccccc2OC)CC1 (stereo unspecified) | 4.55 |
| CC(Nc1ccc(CC(=O)N(C)C)cc1)C(=O)N(C)CCC#N (stereo unspecified) | 1.42 |
| CC(CNC(=O)c1ccccc1Oc1cccnc1)N(C)C (stereo unspecified) | -9.29 |
| O=C(NC1(c2cccc(F)c2)CCOCC1)c1cc[nH]n1 | -6.83 |

| Structure (SMILES) | cytotoxicity at 10 µM [%] |
| --- | --- |
| COc1cc(C(=O)N(Cc2ccc(F)cc2)C2CC2)cc2c1OCCO2 | -1.33 |
| CC(NC(=O)NCC1(O)CCC1)c1ccc(OCC2CC2)c(F)c1 (stereo unspecified) | -4.69 |
| CS(=O)(=O)NCCCNC(=O)c1cccc(-n2cccc2)c1 | -9.86 |
| N[C@H]1CN(C(=O)Cc2ccc(Cl)c(Cl)c2)C[C@@H]1C1CC1 | -14.4 |
| Cc1cc(C)nc(NCc2cc3n(n2)CCCN(C(=O)C2CCC2)C3)n1 | -120 |
| Cc1nc(NCCSc2ccccn2)c2c(C)noc2n1 | 18.8 |
| Cc1ccc(F)cc1-c1ccc(N)nc1 | -143 |
| CC(C)c1nc(C(=O)N2C[C@H](C(C)C)[C@@H](N)C2)cs1 | -3.73 |
| CCn1c(CN2CCCC2)nnc1C1CCN(S(=O)(=O)CC)CC1 | -4.92 |
| CNC(=O)CC1CCN(Cc2nc(-c3cccc(Cl)c3)oc2C)CC1 | -9.75 |
| CNc1nc2c(c(C(=O)N3CCCC3)n1)CN(Cc1nccn1C)CC2 | -8.74 |
| O=C(c1cccc(=O)[nH]1)N(Cc1ccsc1)CC1CCCO1 (stereo unspecified) | -11.5 |
| CC(C)Oc1ccc(CNC(=O)CN(C)S(C)(=O)=O)cc1F | -3.1 |
| Cn1ncc2c(=O)[nH]c(CN3CCc4sccc4C3)nc21 | -19 |
| COC(=O)c1cccc(S(=O)(=O)NCc2cccnc2N(C)C)c1 | 5.68 |
| Cc1cnn(CC2CCCCN2CCCS(=O)(=O)N(C)C)c1 (stereo unspecified) | -5.1 |
| Cc1cnc(CN(C)C2CCN(Cc3nc4ccccc4o3)C2)o1 (stereo unspecified) | -19.4 |
| Cc1cnn(CC2CN(CC(=O)N(C)Cc3ccccc3)CCO2)c1 (stereo unspecified) | -4.35 |
| OC(CN1CCOCC1)CN1CCc2c(ncn2C2CC2)C1 (stereo unspecified) | 2.45 |
| CS(=O)(=O)N1CCN(CC(O)COc2ccc(F)cc2)CC1 (stereo unspecified) | 6.11 |
| COc1ccc(C(CNC(=O)Nc2cn[nH]c2)N2CCOCC2)cc1 (stereo unspecified) | 1.3 |
| COc1c(CNCc2ccc(C(=O)NC3CC3)cc2)c(C)nn1C | 3.18 |
| Cc1ccccc1CC(C)NCc1c(C)nn(C)c1N1CCOCC1 (stereo unspecified) | -13.1 |
